# TCR CD3 inh: inhibitors of human TCR-CD3 interaction; inhibition, % at 9.4 µM; TAMRA-labeled TCR probe fluorescence, biochemical; AID 651800; 0.37% of 360,000 active;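 note: recombinant mutant TCR 2C K166C tagged with TAMRA read by polarization; 0% = receptor in buffer alone and 100% = receptor with positive control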
# mABHD4 FP: ABHD4 (mouse) inhibition, primary FP screen. Q8VD66. 0.54% of 370,000 active. inhibition, % at 8.92 µM. purified mABHD4, FP-Rh probe fluorescence polarization;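 active = inhibition exceeding the mean over every tested compound plus 3 SD, cut at about 30% in these data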;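 note: 0% = plate median of compound wells and 100% = S159A mutant with DMSO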
#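 Test system: mABHD4 protein; Read-out basis: % inhibition; Incubation: 45 min + 60 min at 25 °C; Repeats: single replicate; Technique: fluorescence polarization with parallel and perpendicular emission, 525/598 nm; Compound: 8.92 µM, single dose; Benchmarks: full inhibition S159A mutant plus DMSO, zero as sample-well median.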
# pPAFAH FP inh: inhibitors of human plasma PAF acetylhydrolase (pPAFAH); Q13093; recombinant pPAFAH, FP-rhodamine probe fluorescence polarization; inhibition, % at 3.39 µM; 1.5% of 330,000 active; AID 463082;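 active = inhibition above the mean inhibition across the screen plus 3 SD, cut at about 25% in these data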;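 note: inhibitors block binding of the rhodamine activity-based probe so polarization drops; 0% = enzyme with DMSO and 100% = wells lacking pPAFAH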
# HTRA1 inhibitor: HTRA1 (human) protease inhibition; inhibition, % at 5.96 µM; recombinant HTRA1, FP-rhodamine activity-based probe, fluorescence polarization; AID 504803; 0.5% of 340,000 active; Q92743; in the data active = inhibition above about 36%;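 note: 0% = enzyme with DMSO and 100% = wells lacking enzyme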
# Target sequence (Q92743 whole entry, looked up): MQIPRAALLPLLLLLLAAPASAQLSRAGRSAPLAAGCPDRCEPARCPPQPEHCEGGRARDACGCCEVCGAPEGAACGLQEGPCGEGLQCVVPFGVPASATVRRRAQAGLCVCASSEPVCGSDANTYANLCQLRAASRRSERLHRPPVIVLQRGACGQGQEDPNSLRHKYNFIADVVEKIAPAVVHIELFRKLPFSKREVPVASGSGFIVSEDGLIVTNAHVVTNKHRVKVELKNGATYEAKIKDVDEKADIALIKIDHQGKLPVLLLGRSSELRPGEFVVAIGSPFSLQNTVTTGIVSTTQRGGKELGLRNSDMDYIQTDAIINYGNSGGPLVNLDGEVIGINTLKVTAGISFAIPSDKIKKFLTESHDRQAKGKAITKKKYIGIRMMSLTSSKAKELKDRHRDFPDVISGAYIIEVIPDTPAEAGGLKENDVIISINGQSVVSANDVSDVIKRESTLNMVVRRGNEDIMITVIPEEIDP
# SIAE primary: inhibitors of human sialic acid acetylesterase SIAE; Q9HAT2; SIAE FP-Rh probe binding, fluorescence polarization; inhibition, % at 9.66 µM; 0.69% of 370,000 active;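 active = inhibition above a cutoff: mean of compounds within the control limits plus 3 SD of those, cut at about 17% in these data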;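 note: 0% = plate median of compound wells and 100% = probe without SIAE protein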
# BSA TAMRA ctr: BSA probe counter-screen for TCR-CD3 inhibitors | 10% of 1,200 active | shares compounds with TCR CD3 inh | inhibition, % at 9.4 µM | AID 652035 | TAMRA-labeled BSA probe fluorescence counterscreen; in the data active = inhibition above about 23%;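 note: 0% = buffer low control and 100% = reference high control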
# TCR-CD3 conf: confirmation of human TCR-CD3 interaction inhibitors | shares compounds with TCR CD3 inh | TAMRA-labeled TCR probe fluorescence binding assay | inhibition, % at 9.4 µM | 48% of 1,200 active | AID 652036
# ABHD4 confirm: confirmation of mouse ABHD4 inhibitors | shares compounds with mABHD4 FP | purified mABHD4, FP-Rh probe fluorescence polarization | inhibition, % at 8.92 µM | 55% of 1,800 active | AID 720658;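 active = mean inhibition across replicates above the hit cutoff set in the primary screen, cut at about 30% in these data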;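 note: 0% = wild-type ABHD4 with DMSO and 100% = catalytically dead S159A mutant with DMSO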
# SIAE inh conf: human SIAE inhibition, confirmation; inhibition, % at 9.66 µM; SIAE FP-Rh activity-based probe, fluorescence polarization; shares compounds with SIAE primary; 13% of 2,300 active;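 active = mean inhibition of the replicates above the hit cutoff set in the primary screen, cut at about 17% in these data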;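 note: 0% = SIAE with DMSO and probe and 100% = probe without SIAE; inhibitors lower polarization as more probe stays unbound to SIAE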
# Starred values were filed as active, the others as inactive; nt = no result given; ! = a repeat was not active. Most compounds without a hit are left out; they make up all but 2.3% or so of the library. Cut-off read from the data, not from the text of the source, unless noted: active = inhibition above about 19%; inactive = the rest.
SMILES,TCR CD3 inh,mABHD4 FP,pPAFAH FP inh,HTRA1 inhibitor,SIAE primary,BSA TAMRA ctr,TCR-CD3 conf,ABHD4 confirm,others
Cc1cc2cc(CNC(=O)C(C)Oc3ccccc3)ccc2n1C (stereo not drawn),44.9*,33.7*,7.2,29.7,6.1,3.9,4.1,14.9,
Cc1ccc(NC2=CC(=O)C(=O)c3ccccc32)cc1,2.6,37.8*,9.2,8.6,8.7,nt,nt,21.7,
CN(CCc1ccccc1)c1cc2c(c3c1ccn3C)C1CCC2C1 (stereo not drawn),4.4,2.3,nt,nt,13.7,nt,nt,nt,
CC(C)(C)c1ccc(C(=O)Nc2cccc(C(=O)N3CCOCC3)c2)cc1,-2.4,-2.1,5.3,-2.5,-2.5,nt,nt,nt,
C=CCN=C1NC(c2cccc(Cl)c2)C(C(=O)OC)=C(C)N1Cc1cccc(C(F)(F)F)c1 (stereo not drawn),-1.3,8.7,nt,nt,-2.5,nt,nt,nt,
O=[N+]([O-])c1cc(Br)c(O)c(/C=N/Nc2nnnn2-c2cccc3ccccc23)c1,20.1*,39.0*,33.5*,23.7,16.3,-15.3,41.4*,64.5*,
Nc1ccc2nc3c(=O)n(C4CCCCC4)c(=O)[nH]c3nc2c1,24.0*,42.8*,25.9*,30.6,10.5,28.3*,26.9*,40.5*,
COc1nc(OCCNC(=O)Nc2ccccc2)nc(N(C)C)n1,-0.9,-11.7,-6.9,3.1,-2.9,nt,nt,nt,
Cc1cc(N2CCN(C(=O)OC(C)(C)C)C[C@H]2C)ccc1Br,7.2,-12.0,nt,nt,-2.8,nt,nt,nt,
Cc1ccc(NC(=O)Nc2ccccc2)cc1[N+](=O)[O-],1.5,-3.1,0.1,1.7,-0.1,nt,nt,nt,
Cc1cc2c(c(=O)o1)C(c1ccc([N+](=O)[O-])o1)C(C#N)=C(N)O2 (stereo not drawn),37.5*,32.1*,18.0,nt,22.8*,5.0,10.8,-10.9,SIAE inh conf=0.4
CCOC(=O)C(CNc1ccc(O)cc1)NC(=O)c1ccccc1 (stereo not drawn),64.8*,83.5*,nt,nt,90.6*,14.8,7.5,22.5,SIAE inh conf=8.2
NNC(=O)c1oc2nc(-c3ccco3)cc(-c3ccco3)c2c1N,25.3*,21.1,34.4*,nt,50.5*,-1.9,13.6,nt,SIAE inh conf=73.9*
O=C(N/N=C/c1cn(Cc2cccc(F)c2)c2ccccc12)c1cc(O)cc(O)c1,47.3*,25.8,nt,3.9,36.6*,-5.4,27.0*,nt,SIAE inh conf=1.0
O=C1/C(=C/c2ccco2)SC(=S)N1c1cccnc1,28.3*,31.4*,nt,21.4,-1.7,-7.7,22.7*,6.5,
COc1cc(-c2nc3ccccn3c2/N=C/c2ccc(F)cc2)ccc1O,7.5,2.6,-2.5,-9.3,3.0,nt,nt,nt,
C/C(=N\NC(=O)c1ccc(N2CCCC2=O)cc1)c1ccc(O)cc1O,23.6*,4.5,1.3,8.2,22.3*,-8.8,10.1,nt,SIAE inh conf=-2.3
CC(=O)Nc1ccc(C(=O)N/N=C/c2cc(Br)cc(Br)c2O)cc1,39.6*,5.5,12.4,21.2,32.7*,-18.5,41.9*,nt,SIAE inh conf=13.6
O=C(O)CCCCCn1c(SCC(=O)c2ccc(O)c(O)c2)nc2ccsc2c1=O,24.8*,34.3*,20.8,9.3,13.5,-6.4,25.1*,35.6*,
CCN(CC)S(=O)(=O)c1ccc(C(=O)NCc2ccc3c(c2)cc(C)n3C)cc1,73.9*,104.1*,9.9,-0.2,28.3*,-5.0,-0.8,0.4,SIAE inh conf=-4.0
NS(=O)(=O)c1ccc(NC2=CC(=O)C(=O)c3ccccc32)cc1,-5.3,30.6*,17.5,14.4,5.1,nt,nt,8.9,
Nc1ccc2c3c(cccc13)C(=O)N(c1ccccc1)C2=O,27.8*,38.3*,nt,20.8,10.1,43.2*,33.6*,33.0*,
O=c1cc(N2CCN(c3cccc(C(F)(F)F)c3)CC2)[nH]c(=O)n1C1CCCCC1,nt,-1.4,nt,nt,0.8,nt,nt,nt,
CC(=O)Oc1ccc(C(=O)Cc2ccc3ccccc3n2)c(O)c1C,-7.6,0.4,2.4,9.4,-3.1,nt,nt,nt,
COc1ccc(-c2csc(N(CCCN(C)C)C(=O)c3ccc(F)cc3)n2)cc1,0.3,5.8,7.0,-9.3,2.1,nt,nt,nt,
SMILES,TCR CD3 inh,mABHD4 FP,pPAFAH FP inh,HTRA1 inhibitor,SIAE primary,BSA TAMRA ctr,TCR-CD3 conf,ABHD4 confirm,others
CC1(C)OC(=O)C2=C(C[C@@H](CCc3ccccc3)O[C@H]2CCc2cccc(Cl)c2)O1,6.9,-2.4,nt,nt,-1.7,nt,nt,nt,
O=C(O)/C=C/C(=O)Nc1ccc(O)cc1,19.8*,36.9*,18.7,15.8,6.9,3.7,7.4,15.5,
C#CCN(C1CC1)S(=O)(=O)c1ccccc1Br,nt,-0.1,nt,nt,-7.2,nt,nt,nt,
O=C(N/N=C\c1c(O)ccc2ccccc12)c1ccc(O)cc1,28.4*,0.6,25.9*,14.2,27.2*,-12.4,20.9*,nt,SIAE inh conf=-47.8
CNCCNC[C@H](Cc1cccc2ccccc12)NCCc1ccccc1,7.0,5.8,3.0,5.5,3.7,nt,nt,nt,
CCCCC1OC2(C)OC(=N)C1(C#N)C(C#N)(C#N)C2c1ccccc1 (stereo not drawn),20.4*,30.1*,11.5,5.5,38.0*,4.3,5.8,10.4,SIAE inh conf=2.1
O=C(O[C@H]1CC[C@@]23CCCN2C(=O)CCC[C@H]3C1)N1CCN(c2ccccc2)CC1,nt,12.2,nt,nt,1.6,nt,nt,nt,
CCc1ccc(S(=O)(=O)/N=C2/C=C(Sc3ncn[nH]3)C(=O)c3ccccc32)cc1,nt,nt,5.5,25.9,nt,nt,nt,nt,
COCCNC(=O)C1CCCN(C(=O)c2ccc3sccc3c2)CC1 (stereo not drawn),1.3,-0.7,nt,nt,2.4,nt,nt,nt,
OCCN(CCO)c1cc2c3ccccc3ccc2c2ccccc12,-1.6,30.3*,nt,2.0,0.2,nt,nt,16.4,
Nc1ncnc2c1CN(Cc1ccccc1)CC2,76.5*,72.0*,nt,-3.0,4.8,3.5,4.5,-7.0,
Cc1sc2ncnc(N/N=C/c3ccc(O)cc3)c2c1C,1.5,17.8,10.5,19.6,-2.0,nt,nt,nt,
CC(=O)Nc1ccc(Nc2c3c4c(cccc4n(C)c2=O)C(=O)c2ccccc2-3)cc1,21.4*,30.9*,32.6*,20.7,6.1,54.9*,37.3*,33.4*,
CCOC(=O)Cc1csc(NS(=O)(=O)c2ccc(Br)cc2)n1,8.6,3.2,2.7,8.9,0.0,nt,nt,nt,
CCN(CC)c1nc(N)c2c(N)nc3c(c2c1C#N)CC(c1ccccc1)O3 (stereo not drawn),1.3,8.1,19.6,-1.7,1.3,nt,nt,nt,
CCC(C)Sc1cccc(-c2nc3cc(C)ccn3c2NC2CCCCC2)c1 (stereo not drawn),24.6*!,39.2*,0.5,-7.6,4.3,-4.5,-0.8,52.4*,
S=c1[nH]nc(-c2cc(-c3ccccc3)n[nH]2)n1N=Cc1cccc(OCc2ccccc2)c1,nt,-2.3,nt,nt,-4.3,nt,nt,nt,
COc1cccc(C(=O)n2ccc3ccc(-c4ccc5ccn(C(=O)c6cccc(OC)c6)c5c4)cc32)c1,nt,-2.1,nt,nt,-8.5,nt,nt,nt,
